The source of these data is ChEMBL document CHEMBL1134785, “Synthesis and biological evaluation of prostaglandin-F alkylphosphinic acid derivatives as bone anabolic agents for the treatment of osteoporosis” (J Med Chem, 2001).

Assay [1] has as its target T1, Prostaglandin E2 receptor EP3 subtype (Homo sapiens, UniProt P43115).
T1 sequence (P43115 whole entry): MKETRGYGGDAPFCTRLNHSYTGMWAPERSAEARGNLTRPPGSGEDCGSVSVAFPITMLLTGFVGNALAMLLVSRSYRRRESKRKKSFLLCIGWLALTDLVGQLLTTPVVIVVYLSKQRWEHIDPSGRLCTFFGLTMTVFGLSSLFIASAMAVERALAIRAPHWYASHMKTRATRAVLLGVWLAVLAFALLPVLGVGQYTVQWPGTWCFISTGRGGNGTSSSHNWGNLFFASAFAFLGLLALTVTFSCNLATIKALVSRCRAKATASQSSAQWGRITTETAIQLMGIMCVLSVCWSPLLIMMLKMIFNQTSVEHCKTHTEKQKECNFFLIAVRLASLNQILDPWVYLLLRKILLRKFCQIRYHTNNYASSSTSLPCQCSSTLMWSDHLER
The assay is described as follows: In vitro binding at EP3 human prostaglandin receptor using [3H]PGE-2 as radioligand. The method in brief:
(§1)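 Receptors stably expressed in CHO cells, collected 4-5 days after seeding. Membranes made by lysis (Tris, EDTA, protease inhibitors) and 100000g pellet, then resuspended at 1 mg protein/mL in TME. Radioligands at 5 nM: [3H]PGE2 for EP2/EP3/EP4, [3H]Iloprost for IP, [3H]SQ-29548 for TP. Competition binding with filtration and counting.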

Assay [2] has as its system Rattus norvegicus. Briefly: Bone Volume /Tissue Volume (%)measured using micro Computed Tomography(CT) after a dose of 1000 ug/kg in Vertebral Bone. The note with it: at 1000 µg/kg. The assay is classed as functional.
Assay [3] deals with Rattus norvegicus. The assay is described as follows: Bone Volume /Tissue Volume (%)measured using micro Computed Tomography(CT) after a dose of 30 ug/kg in Vertebral Bone. The note with it: at 30 µg/kg. The assay is classed as functional.
The test system of assay [4] is Rattus norvegicus. The assay is described as follows: Bone Volume /Tissue Volume (%)measured using micro Computed Tomography(CT) after a dose of 300 ug/kg in Vertebral Bone. The assay is classed as functional. The note with it: at 300 µg/kg.
For assay [5], the system named is Rattus norvegicus. Briefly: Bone Volume /Tissue Volume (%)measured Histomorphometrically after a dose of 300 ug/kg in proximal tibial metaphysis. The assay is classed as functional. Conditions: at 300 µg/kg.
Assay [6] deals with Rattus norvegicus. Briefly: Bone Volume /Tissue Volume (%)measured using micro Computed Tomography(CT) after a dose of 100 ug/kg in Vertebral Bone. It is filed as functional. The note with it: at 100 µg/kg.
Assay [7] concerns Rattus norvegicus. The assay is described as follows: Bone formation rate/tissue volume (%/year)bone Histomorphometrically after a dose of 1000 ug/kg in proximal tibial metaphysis. It is filed as functional. Conditions: at 1000 µg/kg.
Assay [8] deals with Rattus norvegicus. The assay is described as follows: Directly measured thickness(um) using micro Computed Tomography(CT) after a dose of 10 ug/kg in Vertebral Bone. The assay is classed as functional. The method in brief:
(§2)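 Micro-CT of the fifth lumbar vertebra, measuring cancellous bone volume and architecture. Rats were 6 months old, OVX 60 days before treatment, then dosed daily for 60 days. Test-agent doses were 10–3000 µg/kg, given as a once-daily subcutaneous injection; 6 mg/kg/day was given to the positive-control group. Groups were compared with vehicle by ANOVA plus LSD test.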

Assay [9] relates to Rattus norvegicus. Briefly: Directly measured thickness(um) using micro Computed Tomography(CT) after a dose of 3000 ug/kg in Vertebral Bone. The assay is classed as functional. The method in brief: as §2
The subject of assay [10] is Rattus norvegicus. Briefly: Endosteal mineralizing surface Histomorphometrically after a dose of 10 ug/kg in tibial diaphysis. It is filed as functional. In short, it runs like this:
(§3)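 Six-month-old rats, bilaterally ovariectomized, 6-8 per group, on natural chow. After 60 days they received once-daily subcutaneous dosing for 60 days at 0.01–3.0 mg/kg. Vehicle was acetate-buffered saline with methylcellulose and polyoxyethylenesorbitan monooleate. Labels were xylenol orange 90 mg/kg before treatment and calcein 10 mg/kg 14 and 4 days before sacrifice. Tibial histomorphometry was read under fluorescent light, with ANOVA/LSD versus vehicle.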

Assay [11] deals with Rattus norvegicus. Briefly: Mineral apposition rate ([…])bone measured Histomorphometrically after a dose of 3000 ug/kg in proximal tibial metaphysis. The assay is classed as functional. The method in brief:
(§4)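 Ovariectomized six-month-old rats, 6-8 per group, were dosed subcutaneously once daily at 0.01–3.0 mg/kg for 60 days, starting 60 days after surgery. Vehicle was acetate-buffered saline, methylcellulose and polyoxyethylenesorbitan monooleate. Labels were xylenol orange 90 mg/kg pretreatment and calcein 10 mg/kg at 14 and 4 days before necropsy. Histomorphometry covered the proximal tibial metaphysis, 1–4 mm distal to the growth plate–metaphyseal junction. ANOVA/LSD versus vehicle.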

Assay [12] deals with Rattus norvegicus. The assay is described as follows: Periosteal mineralizing surface (%) measured Histomorphometrically after a dose of 300 ug/kg in tibial diaphysis. It is filed as functional. The method in brief: (§5)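 Rats on natural chow (1.46% Ca) were bilaterally ovariectomized at 6 months and left untreated for 60 days. They then received once-daily subcutaneous doses for 60 days, with vehicle of acetate-buffered saline, methylcellulose and polysorbate. Xylenol orange (90 mg/kg) was given before treatment and calcein (10 mg/kg) 14 and 4 days before sacrifice. Tibiae were analysed by fluorescent histomorphometry, 6-8 rats/group, ANOVA/LSD vs vehicle.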

In assay [13] the test system is Rattus norvegicus. Briefly: Mineral apposition rate ([…])bone measured Histomorphometrically after a dose of 10 ug/kg in proximal tibial metaphysis. The assay is classed as functional. The method in brief: as §4
Assay [14] concerns Rattus norvegicus. The assay is described as follows: Mineral apposition rate ([…])bone measured Histomorphometrically after a dose of 1000 ug/kg in tibial diaphysis. The assay is classed as functional. In short, it runs like this:
as §3

For assay [15], the system named is Rattus norvegicus. The assay is described as follows: Trabecular thickness […] measured Histomorphometrically after a dose of 100 ug/kg in proximal tibial metaphysis. The assay is classed as functional, Trabecula. In short, it runs like this: (§6)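 Six-month-old rats were ovariectomized, and 60 days later daily subcutaneous dosing began for 60 days, with vehicle of acetate-buffered saline, methylcellulose and polysorbate. Xylenol orange (90 mg/kg) labelled bone pre-treatment and calcein (10 mg/kg) 14 and 4 days pre-sacrifice. Histomorphometry covered the proximal tibial metaphysis 1-4 mm distal to the growth plate-metaphyseal junction. Groups were 6-8 rats, compared by ANOVA/LSD vs vehicle.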

The subject of assay [16] is Rattus norvegicus. Briefly: connectivity density (mm-3) using micro Computed Tomography(CT) after a does of 10 ug/kg in Vertebral Bone. It is filed as functional. In short, it runs like this: (§7)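 Rats were ovariectomized at 6 months of age and, after 60 days, dosed subcutaneously once daily for 60 days, with vehicle of acetate-buffered saline, methylcellulose and polysorbate. At necropsy the fifth lumbar vertebra was scanned by micro-CT to obtain cancellous architecture. Groups were 6-8 rats; results were compared to vehicle by ANOVA with least significant difference test.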

In assay [17] the test system is Rattus norvegicus. Briefly: connectivity density (mm-3) using micro Computed Tomography(CT) after a does of 1000 ug/kg in Vertebral Bone. It is filed as functional. The method in brief:
as §7

Assay [18] deals with Rattus norvegicus. Briefly: Tissue area (mm) measured Histomorphometrically after a dose of 100 ug/kg in tibial diaphysis. The assay is classed as functional. In short, it runs like this: as §5
A further assay deals with T2, Thromboxane A2 receptor (Homo sapiens, UniProt P21731).
T2 sequence (P21731 whole entry): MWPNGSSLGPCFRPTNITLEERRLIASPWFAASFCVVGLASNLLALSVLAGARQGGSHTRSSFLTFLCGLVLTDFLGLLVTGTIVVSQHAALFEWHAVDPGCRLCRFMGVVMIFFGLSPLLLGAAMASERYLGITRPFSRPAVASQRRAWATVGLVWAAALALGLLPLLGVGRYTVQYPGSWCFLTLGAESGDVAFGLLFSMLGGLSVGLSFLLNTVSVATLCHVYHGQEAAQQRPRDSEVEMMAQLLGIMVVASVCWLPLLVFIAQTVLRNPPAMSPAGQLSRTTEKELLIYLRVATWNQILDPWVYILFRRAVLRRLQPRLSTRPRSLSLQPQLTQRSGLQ
The assay is described as follows: In vitro binding at TP human prostaglandin receptor using [3H]SQ-29,548 as radioligand. The method in brief: as §1

In assay [19] the test system is Rattus norvegicus. Briefly: Trabecular no (mm)measured Histomorphometrically after a dose of 3000 ug/kg in proximal tibial metaphysis. It is filed as functional, Trabecula. The method in brief:
as §6

Usually IC50 stands for the concentration that gives 50% inhibition. For the compound `CP(=O)(O)CCC/C=C\C[C@@H]1[C@@H](/C=C/[C@@H](O)COc2ccccc2)[C@H](O)C[C@@H]1O`, the IC50 (in [1]; on Thromboxane A2 receptor) was over 10 µM each time. Besides, the Activity worked out at 36.98% in the assay on Rattus norvegicus [2]; 34.58% with Rattus norvegicus [3]; 38.61% with Rattus norvegicus [4]; 5.72% in the assay with Rattus norvegicus [5]; 38.04% in the assay with Rattus norvegicus [6]; 23.44% in the assay on Rattus norvegicus [7]. In addition, the Directly measured thickness is 118 µm in the assay with Rattus norvegicus [8] and 134 µm in the assay on Rattus norvegicus [9]. In the assay with Rattus norvegicus [10], this compound returned an Endosteal mineralizing surface of 46.62%. In addition, the Mineral apposition rate in the assay on Rattus norvegicus [11] came to 0.94 µm/day; in the assay with Rattus norvegicus [13], 0.99 µm/day; with Rattus norvegicus [14], 1.01 µm/day. Further, in the assay on Rattus norvegicus [12], the Periosteal mineralizing surface is 9.56%. Also, the Trabecular thickness with Rattus norvegicus [15] turned out to be 45.5 µm. Besides, the values for the Connectivity density in the assay on Rattus norvegicus [16] and in the assay with Rattus norvegicus [17] were 60.28 mm**-3 and 59.66 mm**-3, respectively. The same compound yielded a Tissue area with Rattus norvegicus [18] of 4.95 mm. Also, the Trabecular no. in the assay with Rattus norvegicus [19] was 1.51 1/mm.
